Source: the RNAGym collection of RNA variant scans (doi:10.1126/science.aae0568)
Variants at the floor of the assay were thinned out.

B1: tRNA (parent)
chain: GUUCCGUUGGCGUAAUGGUAACGCGUCUCCCUCCUAAGGAGAAGACUGCGGGUUCGAGUCCCGUACGGAACG

Variants of: B1
Assay: yeast fitness relative to wild type (ratio to wild type); higher = fitter; tRNA-Arg(CCU), competitive growth, 37 C, YPD
In short: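 Genotype frequency changes were the basis for Darwinian fitness relative to wild type. The frequencies came from 100-nucleotide paired-end sequencing of gene amplicons from the start population and each end population of pooled yeast strains with tRNA-Arg(CCU) gene variants at the native locus. Competition ran in YPD at 37°C for 24 hours in six replicates, genotypes needed ≥ 100 starting reads, and estimates < 0.5 were set to 0.5.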
GUUCCGUUGGCGUAAUGGUAACGCGUGUCCCUGCUAAGGAAAAGACUGCGGGUUCGAGUCCCGUACGGAACG [C27G C33G G41A] gave a yeast fitness of no more than 0.5.
For GUUCCGUUGGCGUAAUGGUAACGCGUGUCCCUCCUAAGGAGAAGACUGCGGGUUCGGGUCCCGUACGGAACG [C27G A57G], the yeast fitness was 0.608.
GUUCCGUUGGCGUAAUGGUAACGCGUGUCCCUCCUAAGGAGAAGACUGCGGGUUCGUGUCCCGUACGGAACG [C27G A57U] showed a yeast fitness of 0.591.
GUUCCGUUGGCGUAAUGGUAACGCGUGUCCCUUCUAAGGAGAAGUCUGCGGGUUCGAGUCCCAUACGGAACG [C27G C33U A45U G63A] showed a yeast fitness of no more than 0.5.
GUUCCGUUGGCGUAAUGGUAACGCGUGUCGCUCCUAAGGAGAAGACUGUGGGUUCGAGUCACGUACGGAACG [C27G C30G C49U C61A] gave a yeast fitness of no more than 0.5.
In the case of GUUCCGUUGGCGUAAUGGUAACGCGUGUCCCUCCUAAGGAGAAGACUGCGGGUUCGAGUACCGUACGGAACG [C27G C60A], the yeast fitness is reported as no more than 0.5.
In the case of GUUCCGUUGGCGUAAUGGUAACGCGUGUCCCUCCUAAGGAGAAGACUGCGGGUUCGAGUUCCGUACGGAACG [C27G C60U], the yeast fitness is reported as no more than 0.5.
Variant GUUCCGUUGGCGUAAUGGUAACGCGUGUCCGUUCUAAGGAGAAGACUGCGGGUUCGAGUCCCGUACGGAACG [C27G C31G C33U] has a yeast fitness of no more than 0.5.
GUUCCGUUGGCGUAAUGGUAACGCGUGUCCGUCCUAAGGAGAAGACUGCGGGUUCGAGUCACGUACGGAACG [C27G C31G C61A] showed a yeast fitness of 0.693.
In the case of GUUCCGUUGGCGUAAUGGUAACGCGUGUCUCUCCUAAGCUGAACACAACGGGUUCGAGUCCCGUACGGAACG [C27G C30U G39C A40U G44C U47A G48A], the yeast fitness is reported as no more than 0.5.
With GUUCCGUUGGCGUAAUGGUAACGCGUGUGCCUCCUAAGGAGAAGACUGUGGGUUCGAGUCCCGUACGGAACG [C27G C29G C49U] the yeast fitness was no more than 0.5.
Variant GUUCCGUUGGCGUAAUGGUAACGCGUGUGCCUCCUAAGGUGAAGCCUGCGGGUUCGUGUCCCGUACGGAACG [C27G C29G A40U A45C A57U] has a yeast fitness of no more than 0.5.
For GUUCCGUUGGCGUAAUGGUAACGCGUGUCCCUCCUAAGGAGAAGACUGCGGGUUCGAGUGCCGUUCGGAACG [C27G C60G A65U], the yeast fitness was 0.641.
GUUCCGUUGGCGUAAUGGUAACGCGUGUCGCUCCUAAGGAGAAGACUGUGGGUUCGAGUUCCCUACGGAACG [C27G C30G C49U C60U G63C] gave a yeast fitness of 0.678.
GUUCCGUUGGCGUAAUGGUAACGCGUGUCGCUCCUAAGGAGAAGACUGUGGGUUCGAGUCCUGUACAGAACG [C27G C30G C49U C62U G67A] gave a yeast fitness of no more than 0.5.
Variant GUUCCGUUGGCGUAAUGGUAACGCGUGUCGCUCCUAAGGAGAAGACUGCGGGUUCUAGUCCCAUACGGAACG [C27G C30G G56U G63A] has a yeast fitness of no more than 0.5.
GUUCCGUUGGCGUAAUGGUAACGCGUGUCUCUCCUAAGGAGAAGACUGCGGGUUCGAGUCCCGUUCGGAUCG [C27G C30U A65U A70U] showed a yeast fitness of 0.594.
Variant GUUCCGUUGGCGUAAUGGUAACGCGUGUCCCUCUUAAGGAGAAGACUGUGGGUUCGAGUCCCGUAGGGAACG [C27G C34U C49U C66G] has a yeast fitness of no more than 0.5.
With GUUCCGUUGGCGUAAUGGUAACGCGUGUCCCUCCUAACGAGAAGACUGGGGGUUCGAGUCCCGUACGGAGCG [C27G G38C C49G A70G] the yeast fitness was no more than 0.5.
GUUCCGUUGGCGUAAUGGUAACGCGUGUCCCUCCUAAGGAGAAGACUGCGGGUUAGAAUCCCGUACGGAACG [C27G C55A G58A] showed a yeast fitness of no more than 0.5.
Variant GUUCCGUUGGCGUAAUGGUAACGCGUGUCCGUCCUAACGAGAAGACUGCGGGUUCGAGUCCCGUACGGAACG [C27G C31G G38C] has a yeast fitness of 0.504.
GUUCCGUUGGCGUAAUGGUAACGCGUGUCCCUCCUAAGGAGAAGACUGUGGGUUCGAGUCCCCUACGGAACG [C27G C49U G63C] showed a yeast fitness of no more than 0.5.
Work on GUUCCGUUGGCGUAAUGGUAACGCGUGUCCUUCCUAAGGAGAAGACUGCGGGUUCGGGUCCCGUACGGAACG [C27G C31U A57G] yielded a yeast fitness of 0.562.
GUUCCGUUGGCGUAAUGGUAACGCGUGUCUCUCCUAAGGAGAAGACUGCGGCUUCGAGUCCCGUACGGAACG [C27G C30U G52C] showed a yeast fitness of 0.507.
In the case of GUUCCGUUGGCGUAAUGGUAACGCGUGUCCCUCAUAAGGAGAAGACUGCGGGUUCGAGUCUCGUACGGAACG [C27G C34A C61U], the yeast fitness is reported as no more than 0.5.
Work on GUUCCGUUGGCGUAAUGGUAACGCGUGUCCCUGCUAAGGAGAAAACUGCGGGUUCGAGUCCCGUACGGAACG [C27G C33G G44A] yielded a yeast fitness of 0.669.
GUUCCGUUGGCGUAAUGGUAACGCGUGUCCCUCCUAAAGAGAAGACUCCGGGUUCGAGUCCCGUACGGAACG [C27G G38A G48C] showed a yeast fitness of 0.538.
GUUCCGUUGGCGUAAUGGUAACGCGUGUCCUUCCUAAGGAGAAGACUGGGGGUUCGAGACCCGUACGGAACG [C27G C31U C49G U59A] showed a yeast fitness of no more than 0.5.
GUUCCGUUGGCGUAAUGGUAACGCGUGUCCAUCCUACGGAGAAGACUGCGGGUUCGAGUCCCGUACGGAACG [C27G C31A A37C] gave a yeast fitness of no more than 0.5.
Variant GUUCCGUUGGCGUAAUGGUAACGCGUGUCUCCCCUAAGGAGAAGACUGCGCGUUCGAGUCCCGUACGGAACG [C27G C30U U32C G51C] has a yeast fitness of 0.603.
Variant GUUCCGUUGGCGUAAUGGUAACGCGUGUCCCUCCUAAAGAGAAGACUGCGGGUUCGAGUCCCGUACGGAUCG [C27G G38A A70U] has a yeast fitness of no more than 0.5.
In the case of GUUCCGUUGGCGUAAUGGUAACGCGUGUCCCUCCUAAGGAGAAGUCUGUGGGUUCGAGUCCCGUACGGAACG [C27G A45U C49U], the yeast fitness is reported as no more than 0.5.
For GUUCCGUUGGCGUAAUGGUAACGCGUGUCCCUCGUAAGGAGAAGAUUGUGGGUUCGAGUCCCGUACGGAACG [C27G C34G C46U C49U], the yeast fitness was no more than 0.5.
GUUCCGUUGGCGUAAUGGUAACGCGUGUCCCUCCUAAGGAGAAGGCUACGGGUUCGAGUCCCGUAUGGAACG [C27G A45G G48A C66U] gave a yeast fitness of no more than 0.5.
With GUUCCGUUGGCGUAAUGGUAACGCGUGUCGCUCCUAAGGGGAAGACUGAGGGUUCGAGUCCCGUACGGAACG [C27G C30G A40G C49A] the yeast fitness was 0.571.
GUUCCGUUGGCGUAAUGGUAACGCGUGUGCCUCUUAAGGAGAAGACUGCGGGUUUGAGUCGCGUACGGAACG [C27G C29G C34U C55U C61G] showed a yeast fitness of 0.65.
With GUUCCGUUGGCGUAAUGGUAACGCGUGUCCCUCCUAAGGAGAAGUCUGCGGGUUCCAGUCCCGUACGGAACG [C27G A45U G56C] the yeast fitness was 0.531.
With GUUCCGUUGGCGUAAUGGUAACGCGUGUCCCUCCUAACGAGAAGACUGCGGGUUCGAGUCCGGUAUGGAACG [C27G G38C C62G C66U] the yeast fitness was no more than 0.5.
